According to publication PMC2196149 (The Journal of Experimental Medicine, 1997):
Primed or numbered codes have the meaning given here. No end group written: not given here. *: point of attachment. IASA″ = iodo-4-azidosalicylic acid, on the N-terminus in place of PbCS S-252; Benzoyl(4-N3) = [N-]=[N+]=Nc1ccc(C(=O)*)cc1; IASA = iodo-4-azidosalicylic acid

Columns and labels:
[1] = system: TCR on CTL S4; experiment: TCR-ligand dissociation, clone S4; format: binding, mice; details: preliminary, unpublished results
[2] = system: seven IASA-YIPSAEK(ABA)I-specific CTL clones; experiment: 51Cr release cytolytic assay, P815 targets, seven CTL clones; format: cell-based, mice; details: clones S1, S4, S14, S15, S17, S18, T1; 51Cr-labeled P815 targets; wt = 1 (Fig. 3 A)
[3] = system: S15 CTL / A20 Fas^− cells; experiment: 51Cr release cytolytic assay, A20 Fas^− targets, clone S15; format: cell-based, mice; details: 51Cr-labeled A20 Fas^− cells, E/T 3:1, 8 h; representative experiment (Fig. 4 B)
Procedure, shortened: (§1)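 Murine H-2Kd-restricted CTL clone specific for a photoreactive derivative of a Plasmodium berghei circumsporozoite 252–260 peptide. Targets are 51Cr-labeled A20 B lymphoma cells or their Fas-lacking variant, 2 × 10^3/well, in threefold dilutions of peptide derivative in DMEM + 5% FCS + 10 mM Hepes. CTL (6 × 10^3/well) added after 15 min; 8 h at 37°C. Supernatant 51Cr counted. Specific lysis = 100 × (experimental − spontaneous)/(total − spontaneous).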

[4] = system: S15 CTL; experiment: 51Cr release cytolytic assay, P815 targets, clone S15; format: cell-based, mice; details: 51Cr-labeled P815 targets; partial recognition
Procedure, shortened: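 Cloned CTL are tested on 51Cr-labeled P815 mastocytoma targets (DMEM, 5% FCS, 10 mM Hepes), 2 × 10^3/well, with threefold dilutions of peptide derivative. CTL (6 × 10^3/well) added after 15 min; 4 h at 37°C. Supernatant 51Cr measured. Specific lysis = 100 × (experimental − spontaneous)/(total − spontaneous release).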

[5] = system: S15 CTL / A20 cells; experiment: 51Cr release cytolytic assay, A20 targets, clone S15; format: cell-based, mice; details: 51Cr-labeled A20 cells, E/T 3:1, 8 h; representative experiment (Fig. 4 A)
Procedure, shortened: as §1

[6] = system: TCR on CTL T1; experiment: TCR-ligand dissociation, clone T1; format: binding, mice; details: preliminary, unpublished results
[7] = system: S14 CTL; experiment: inhibition of recognition of photocross-linked IASA-YIPSAEK; format: cell-based, mice; details: P815 cells photocross-linked with suboptimal IASA-YIPSAEK(ABA)I (Fig. 5 B)
[8] = system: TCR on CTL S17; experiment: TCR-ligand dissociation, clone S17; format: binding, mice; details: preliminary, unpublished results

With E258A ({IASA}-YIPSAAK(Benzoyl(4-N3))I) the “dissociation of ligand from TCR compared with wild-type ligand” value [1] was “considerably slower”.

I254A ({IASA}-YAPSAEK(Benzoyl(4-N3))I) was tested, and the “normalized relative antigenic activities over seven CTL clones” value (“normalized relative antigenic activities” below) [2] was 0.1 to 6.

With IASA-YIPSAEK(ASA)I [K259(ASA)] the “normalized relative antigenic activities” value [2] was “efficiently recognized by all clones, except by clone S15”, the “concentration for half-maximal lysis of A20 Fas^− cells by S15 CTL” value [3] was “not detectably lysed” and the “plateau of specific lysis, S15 CTL” value [4] was at most 30%. The “specific lysis at half-maximum, A20 cells, S15 CTL” value [5] was 13%.

With IASA-YIPSAEK(IASA)I the “plateau of specific lysis, S15 CTL” value [4] was “even lower plateau of lysis”.

For “P255A ({IASA}-YIASAEK(Benzoyl(4-N3))I; not fully specified)”, the “normalized relative antigenic activities” value [2] was 0.1 to 6 and the “dissociation of ligand from TCR compared with wild-type ligand” value [6] was “faster”.

With “P255L ({IASA}-YILSAEK(Benzoyl(4-N3))I; not fully specified)” the “concentration required for maximal inhibition relative to K259(BA), S14 CTL” value [7] was about 10 fold.

With “P255S ({IASA}-YISSAEK(Benzoyl(4-N3))I; not fully specified)” the “dissociation of ligand from TCR compared with wild-type ligand” value [8] was “considerably slower”.

In the case of S256A ({IASA″}-YIPAAEK(Benzoyl(4-N3))I), the “normalized relative antigenic activities” value [2] is reported as 0.1 to 6 and the “dissociation of ligand from TCR compared with wild-type ligand” value [8] is reported as “faster”.
